No end group written: not given here.
Columns and labels:
[1] = Body weight of xenograft mice during treatment; assay type: in vivo; conditions: 9 doses 5 mg kg−1, Fig. 6c
Outline: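 MDA-MB-231 cells (3 × 10^6) injected subcutaneously into 7–8-week-old athymic nude (FOXN1NU) mice. Dosing started 28 days after inoculation and ran for 3 weeks: either 6 doses of peptide at 50 μM (0.875 mg kg−1; 17.5 microgram/mouse) or 9 doses of doxorubicin (5 mg kg−1). Body weight and tumour size were tracked throughout.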

[2] = system: MDA-MB-231 cells; assay: Uptake of fluorescein labelled peptide, confocal microscopy; assay type: cell-based, human; conditions: 10 μM, confocal fluorescence, inside cells at 3 and 6 hours; Fig. 1d, e
[3] = system: MCF-10A cells; assay: Uptake of fluorescein labelled peptide, confocal microscopy; assay type: cell-based, human; conditions: 10 μM, confocal fluorescence; Fig. 1d, e
Outline: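 MCF-10A cells were grown in 1:1 DMEM/Ham's F12 with 5% horse serum, EGF, insulin, hydrocortisone, cholera toxin and pen/strep. They were plated a day ahead at 2 × 10^5 in glass-bottom chamber dishes and exposed to fluorescein-labelled peptide (10 μM) for up to 24 h. Nuclei were stained with Hoechst 33342 and mitochondria with Rhodamine 800, then imaged by confocal microscopy over time. Data: 25 cells per field per time point, n = 5 independent experiments, mean ± SD.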

[4] = system: rat cardio myoblast H9C2 cells; assay: Penetration and cytotoxicity in non-malignant immortalized cells; assay type: cell-based; conditions: semi-confocal microscopy, 3h incubation; Fig. S2
[5] = system: human embryonic kidney 293 HEK cells; assay: as above; assay type: cell-based; conditions: semi-confocal microscopy, 3h incubation; Fig. S2

COc1cccc2c1C(=O)c1c(O)c3c(c(O)c1C2=O)C[C@@](O)(C(=O)CO)C[C@@H]3O[C@H]1C[C@H](N)[C@H](O)[C@H](C)O1 [doxorubicin]
body weight during treatment [1]: severe decrease in body weight

Fl-NAF-1^44-67: NAF-1^44-67 labelled with fluorescein ({5(6)‑carboxyfluorescein}-FLGVLALLGYLAVRPFLPKKKQQK; UniProt Q8N5K1 44-67, looked up, fragment)
penetration of fluorescein-labelled peptide into MDA-MB-231 cells [2]: preferentially penetrated MDA-MB-231 cancer cells
penetration of fluorescein-labelled peptide into MCF-10A cells [3]: did not permeate normal cells
entry of fluorescein-labelled peptide into H9C2 cells [4]: no entry
entry of fluorescein-labelled peptide into 293 HEK cells [5]: no entry

Source: PMC9200128 (Chemical Science, 2022)
